The list is not random: actives were taken first. Their share in the collection is about 2.3%.
TRPC6 inh – inhibitors of mouse TRPC6 channel. Q61143. HEK293-TRPC6, membrane potential dye, ACh-evoked depolarization; hits give low values. B-score at 10 µM. 310,000 tested, 1.1% active. AID 2553;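 active = B-score under library mean minus 3 SD, initial fluorescence not abnormally high, positive integrated signal ratio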;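 note: B-score derived from integrated fluorescence ratio over the kinetic read; more negative B-score means stronger inhibition of depolarization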
TRPC4 potent – allosteric potentiators of mouse TRPC4 channel; Q9QUQ5; HEK293 TRPC4beta/mu-opioid, DAMGO EC20, Fluo-4 Ca2+ flux; hits give high values; B-score at 10 µM; 310,000 tested, 0.42% active; AID 2227;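 active = B-score of calcium response area above 5 SD of library B-scores, with initial fluorescence ratio within 5 SD of library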
Target sequence (Q9QUQ5 whole entry, looked up): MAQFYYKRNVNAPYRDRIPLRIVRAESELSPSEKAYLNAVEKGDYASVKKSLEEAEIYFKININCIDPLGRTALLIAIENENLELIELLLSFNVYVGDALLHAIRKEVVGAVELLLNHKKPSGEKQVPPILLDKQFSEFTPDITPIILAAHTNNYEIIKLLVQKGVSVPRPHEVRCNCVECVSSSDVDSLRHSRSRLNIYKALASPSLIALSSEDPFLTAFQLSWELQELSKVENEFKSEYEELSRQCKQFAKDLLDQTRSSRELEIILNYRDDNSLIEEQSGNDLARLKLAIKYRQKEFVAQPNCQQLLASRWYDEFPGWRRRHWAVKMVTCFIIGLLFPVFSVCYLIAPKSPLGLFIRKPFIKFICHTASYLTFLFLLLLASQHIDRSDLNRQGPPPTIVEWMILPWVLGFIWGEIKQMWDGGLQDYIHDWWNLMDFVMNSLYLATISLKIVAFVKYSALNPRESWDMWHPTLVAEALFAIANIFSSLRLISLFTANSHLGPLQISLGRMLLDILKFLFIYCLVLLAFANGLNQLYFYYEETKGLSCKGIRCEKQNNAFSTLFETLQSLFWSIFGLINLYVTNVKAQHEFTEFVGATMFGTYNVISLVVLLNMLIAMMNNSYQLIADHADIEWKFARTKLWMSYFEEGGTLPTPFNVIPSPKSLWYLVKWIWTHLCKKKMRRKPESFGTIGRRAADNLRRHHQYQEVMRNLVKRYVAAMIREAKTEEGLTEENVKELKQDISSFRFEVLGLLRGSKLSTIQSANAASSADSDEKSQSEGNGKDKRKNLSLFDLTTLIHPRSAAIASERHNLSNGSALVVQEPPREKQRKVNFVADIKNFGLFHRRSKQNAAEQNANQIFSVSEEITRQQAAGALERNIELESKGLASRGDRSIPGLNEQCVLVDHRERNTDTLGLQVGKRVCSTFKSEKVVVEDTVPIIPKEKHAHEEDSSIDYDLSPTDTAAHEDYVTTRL
TRPC4 block – TRPC4 (mouse) channel inhibition. Q9QUQ5. HEK293 TRPC4beta/mu-opioid, DAMGO-evoked Fluo4 calcium flux; hits give low values. B-score at 10 µM. 300,000 tested, 0.39% active. AID 2247;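 active = B-score over 3 SD under the library average, no early fluorescence shift, positive overall ratio signal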
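Test system – stable TRPC4beta/mu-opioid receptor HEK293 cells · Probe or stimulus – DAMGO, a submaximal dose followed by a maximal one · Dosing – one concentration per compound · Signal – Fluo4 calcium fluorescence by kinetic imaging, 5 s 1 Hz baseline · Evaluation – per-well B score of integrated baseline-normalized Fluo4 ratio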
TRPC4 act – opens the mouse TRPC4 cation channel; HEK293 TRPC4beta/mu-opioid, Fluo4 calcium fluorescence; hits give high values; B-score at 10 µM; 310,000 tested, 0.49% active;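 active = B-score above 5 SD of library B-scores, and initial fluorescence ratio not above library mean plus 5 SD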;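 note: positive B-score marks a calcium rise read as TRPC4 activation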
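Material: HEK293 stable line with TRPC4beta plus mu-opioid receptor; technique: Fluo4 calcium-sensitive dye fluorescence, kinetic, 1 Hz baseline; timing: Fluo4 dye loading 45 min at room temperature, 110 s recording; controls: assay buffer as low control, maximal DAMGO as high control; read-out: integrated baseline-normalised fluorescence ratio, converted to per-well B score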
TRPC6 activator – mouse TRPC6 channel activation. Q61143. HEK293-TRPC6 membrane potential dye fluorescence; hits give high values. B-score at 10 µM. 310,000 tested, 0.13% active. AID 2550;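 active = B-score of the integrated fluorescence ratio above library mean plus 3 SD, and starting fluorescence ratio within library mean plus 5 SD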;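 note: higher score means more depolarization so channel activation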
Hits are given with their value; . = inactive.

SMILES	TRPC6 inh	TRPC4 potent	TRPC4 block	TRPC4 act	TRPC6 activator
Cc1ccc(C(=O)c2coc3ccc(O)c(CN4CCN(C)CC4)c23)cc1	.	.	.	.	.
COc1ccc(Br)cc1CNC(C)c1ccccc1 (stereo not given)	.	.	-6	.	.
Cc1cccc(CCNS(=O)(=O)c2ccc3c(c2)NC(=O)C(C)S3)c1 (stereo not given)	.	.	.	.	.
CCCc1ccc2oc(C(=O)NCCN3CCCC(C(N)=O)C3)c(C)c2c1 (stereo not given)	.	13	.	.	.
COc1ccc(C)cc1N(C(=O)c1ccccc1F)c1nc2ccccc2s1	.	.	-6	.	.
Cc1cc(C)nc(NC(=O)c2cc([N+](=O)[O-])cc([N+](=O)[O-])c2)n1	.	.	.	.	.
CN(C)CCNc1ncnc2ccccc12	.	11	.	.	.
Cc1ccc(CN2CCN(/N=C/C=C/c3ccccc3[N+](=O)[O-])CC2)cc1	.	14	.	.	.
CCC(=O)N1CCN=C1SCc1cccc(F)c1	.	.	.	.	.
CC(C)OC(=O)/C(C#N)=C/c1c[nH]c2ccccc12	.	.	.	.	.
Cc1cccc(N2CCN(C(=O)c3ccc(NC4=NC5CS(=O)(=O)CC5S4)cc3)CC2C)c1 (stereo not given)	.	.	.	.	.
Cc1cc(N2CCOCC2)nc(NCc2ccccc2)n1	.	.	.	.	.
Cc1ccc(-c2nc3cnccn3c2Nc2ccc3c(c2)OCO3)cc1	-5.7	.	.	.	.
O=[N+]([O-])c1ccc(N2CCOCC2)nc1	.	.	.	.	.
CCNC(=S)N/N=C/c1cc(C)n(-c2ccc(Cl)cc2)c1C	.	22	.	.	.
O=C(O)c1cc(S(=O)(=O)NC(Cc2c[nH]c3ccccc23)C(=O)O)ccc1Cl (stereo not given)	.	.	.	.	.
COc1ccc(C(CNC(=O)c2ccc(S(=O)(=O)N(C)C)cc2)N(C)C)cc1 (stereo not given)	.	.	.	242	.
N#CC(C#N)=c1ccc2c(c1)N1C3=C(CCCC3)CC3CCCCC31N=2 (stereo not given)	-8.5	.	.	.	.
COc1ccc(CN=C2NN=C(c3ccc(Cl)cc3)CS2)cc1	.	.	-6	.	.
CCC(Oc1ccccc1)C(=O)Nc1ccc(S(=O)(=O)Nc2cc(C)on2)cc1 (stereo not given)	.	.	.	.	.
CN(C)CCN(C(=O)c1cccc2ccccc12)c1nc2cc3c(cc2s1)OCO3	.	.	.	73	.
CCOc1c(Cl)cc(CNCC(O)c2ccccc2)cc1OC (stereo not given)	.	.	-6	.	.
C=CCn1c(SCc2n[nH]c(=S)n2-c2ccccc2)nnc1-c1ccccc1	.	11	.	.	.
CCOC(=O)C1CCCN(C(c2ccccn2)c2c(C)[nH]c3ccccc23)C1 (stereo not given)	.	.	.	148	.
COCC(C)NCC(=O)NC(C)CCc1ccccc1 (stereo not given)	.	.	.	.	.
SMILES	TRPC6 inh	TRPC4 potent	TRPC4 block	TRPC4 act	TRPC6 activator
NNC(=O)c1[nH]c(-c2ccccc2)cc1-c1ccccc1	.	.	.	.	.
CCn1c(=O)cc(OCC(=O)NCCCN2CC(C)CC(C)C2)c2ccccc21 (stereo not given)	.	.	.	90	.
COc1ccc(NC2CCCN(C(=O)CCCn3cncn3)C2)cc1OC (stereo not given)	.	.	.	.	.
CCCC(=O)N1CCc2cc(-c3nc(N)sc3C)ccc21	.	.	.	101	.
CCCN1C(=O)c2[nH]nc(-c3cc(Cl)c(C)cc3O)c2C1c1ccc(O)c(OC)c1 (stereo not given)	.	11	.	.	.
CCC(=O)N(Cc1ccco1)C1CC(=O)N(c2ccccc2)C1=O (stereo not given)	.	.	.	.	.
CCn1nc(NS(=O)(=O)c2ccc([N+](=O)[O-])cc2)c2cc3ccccc3nc21	.	.	.	.	.
CC1CCc2sc3ncnc(N4CCOCC4)c3c2C1 (stereo not given)	.	.	-6	.	.
C#CC[N+]1(CC#Cc2cccc3ccccc23)CCOCC1	.	37	.	.	.
CC(C)c1c(C(=O)N/N=C/c2ccsc2)nnn1-c1nonc1N	.	.	.	.	.
CCc1ccc(OCC(=O)NC2CCCCC2)c(Br)c1	.	55	.	.	.
CCC(=O)c1ccc(OCC(=O)NCCc2ccccn2)cc1	.	.	.	.	.
Cc1ccc(NS(=O)(=O)c2c(C)nc3sccn3c2=O)c(C)c1	.	.	.	.	.
O=C(CSc1nnc(-c2ccc(Cl)cc2Cl)n1C1CCCCC1)N1CCCC1	.	.	-6	.	.
CCOC(=O)CC(NC(=O)c1cc2cccc(OC)c2oc1=O)c1cccc([N+](=O)[O-])c1 (stereo not given)	.	.	.	.	.
CCCCCc1ccc(OCCOCCn2c[n+](C)c3ccccc32)c(CCCCC)c1	.	.	.	51	.
O=C(CN1C(=O)/C(=C/c2ccc(F)cc2)SC1=S)NC1CCS(=O)(=O)C1 (stereo not given)	.	.	.	.	.
NC(N)=NCCCC(NC(=O)c1ccccc1)C(=O)Nc1ccc([N+](=O)[O-])cc1 (stereo not given)	.	.	.	123	.
CCCN(CCC)CCSc1nc(O)c(C(C)C)c(=O)[nH]1	.	12	.	.	.
Cc1cc(-c2csc3ncnc(N4CCN(C)CC4)c23)cc(C)c1C	.	.	-7	.	.
CCCn1c(NC(=O)c2ccc(Cl)c(S(=O)(=O)N3CCCC3)c2)nc2ccccc21	.	32	-7	.	.
CC(C)(C)c1cc(C(=S)N2CCN(CCO)CC2)cc(C(C)(C)C)c1O	.	.	.	.	.
O=C(O)CCC(=O)NNC(=O)c1ccc(Br)cc1	.	.	.	.	.
COc1ccc(C2=NN(CC(=O)NCC(OC)OC)C(=O)CC2)cc1	.	.	.	.	.
O=C1NC2(CCCCCC2)C(=O)N1Cc1c(F)cccc1Cl	.	.	.	.	.
SMILES	TRPC6 inh	TRPC4 potent	TRPC4 block	TRPC4 act	TRPC6 activator
COc1cccc(CC(=O)NC2CCCN(Cc3ccc(Cl)cc3)C2)c1 (stereo not given)	.	14	.	.	.
CCN1CCN(c2ccc(S(=O)(=O)N3CCCCC3)cc2NC(=O)Cc2c(F)cccc2Cl)CC1	.	11	.	.	.
CC1(C)CC(=O)C(C=NCCN2CCN(C(=O)CCl)CC2)=C(O)C1	.	34	.	.	.
COC(=O)c1ccccc1NC(=O)COC(C)=O	.	.	.	.	.
CC(C)Cn1c(O)c(N=NC(=O)c2cccc(S(=O)(=O)N3CCCCC3)c2)c2ccccc21	.	17	.	.	.
C=C(C)Cn1c(SCC)nc2ccccc2c1=O	.	.	-5	.	.
CCN1CCN(c2c(Cl)cccc2NC(=O)c2ccco2)CC1	.	.	.	65	.
O=C(Cn1cnc([N+](=O)[O-])n1)NCCO	.	.	.	.	.
O=C(CCl)N(c1ccccc1)C1CCCCC1	.	.	.	.	.
CCC(C)NC(=O)C1CCC(CNS(=O)(=O)c2ccccc2)CC1 (stereo not given)	.	.	.	.	.

Compound activity as filed in PubChem BioAssay.
